ChEMBL document CHEMBL1124258, “(Imidazo[1,2-a]pyrimidin-2-yl)phenylmethanones and related compounds as potential nonsedative anxiolytics” (J Med Chem, 1988)

Assays:
Rattus norvegicus [1] = species: Rattus norvegicus; assay: Minimum Effective Dose (MED) was measured using Food-Conflict test in rats; assay type: functional; conditions: read-out: MED
How it was run: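 Male Lister rats on alternating schedule: five 4-min FI30 unpunished and 3-min FR5 punished components (food-motivated). Oral dosing, first at 50 mg/kg in four rats, then at decreasing doses if active until the minimum effective dose was reached.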

[2] = target: GABA-A receptor; anion channel; assay: Inhibition of 0.6 nM [3H]flunitrazepam binding to GABA-A central benzodiazepine receptor of rat forebrain membrane
How it was run: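 Rat forebrain membranes with [3H]flunitrazepam at 0.6 nM, modified Squires–Braestrup method. IC50 (nM) read from displacement curves of at least four concentrations, each in triplicate.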

Mus musculus [3] = species: Mus musculus; assay: Sedative/muscle relaxant effect in mice by using Rotating-Drum test; assay type: functional
How it was run: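 Male CD-1 mice were placed on a rotating drum (3 cm diameter, 16 rev/min) 1 h after dosing. Mean time on the drum for groups of 10 was expressed as a percentage of the control group mean.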

Mus musculus [4] = species: Mus musculus; assay: Muscle relaxation in mice by using Pull-Up test; assay type: functional
Rattus norvegicus [5] = species: Rattus norvegicus; assay: Minimum Effective Dose(MED was measured by using Licking-Conflict test in rats; assay type: functional; conditions: read-out: MED
How it was run: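 Rats trained to stable suppression of drinking at tone onset. Each session had 1 min unpunished drinking, then a tone lasting through a 3-min punished period.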

Mus musculus [6] = assay: Anticonvulsant activity in CD-1 mice with 120 mg/kg of leptazol; assay type: functional
How it was run: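 Male CD-1 mice challenged with leptazol at 120 mg/kg, following Everett and Richards. ED50 (mg/kg po) with 95% confidence limits by Litchfield–Wilcoxon where the doses allowed.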

Structure (SMILES) | minimal effective dose (Rattus norvegicus [1]) | IC50 [2] | ED50 (Mus musculus [3]) | ED50 (Mus musculus [4]) | minimal effective dose (Rattus norvegicus [5]) | ED50 (Mus musculus [6])
CCCCc1c(OC)nc2nc(C(=O)c3ccccc3)cn2c1CC | 10 mg/kg | 0.034 µM |  |  |  | 
CCCCc1cc(OC)nc2nc(C(=O)c3ccccc3)cn12 | 10 mg/kg | 0.34 µM |  |  |  | 
CCc1cc(OC)nc2nc(C(=O)c3ccccc3)cn12 | 2 mg/kg | 0.295 µM |  |  |  | 
COc1ccc(C(=O)c2cn3c(cc(OC)c4ccccc43)n2)cc1 | > 50 mg/kg | 0.037 µM |  |  |  | 
CCCC(=O)c1cn2c(cc(OC)c3cc(CC)ccc32)n1 | 20 mg/kg | 0.535 µM |  |  |  | 
CCCCc1ccc2c(c1)c(OC)cc1nc(C(=O)c3ccccc3)cn12 | 10 mg/kg | 0.025 µM |  |  |  | 
CCOc1nc2nc(C(=O)c3ccccc3)cn2c2c1CSCC2 | > 50 mg/kg | > 10 µM |  |  |  | 
CCCc1c(SC)nc2nc(C(=O)c3ccccc3)cn2c1CC | 10 mg/kg | 0.047 µM |  |  |  | 
CCc1c(SC)nc2nc(C(=O)c3ccccc3)cn2c1C | 2 mg/kg | 0.012 µM | 100 mg/kg | 200 mg/kg | 2 mg/kg | 12.5 mg/kg
CSc1nc2nc(C(=O)c3ccccc3)cn2c2c1CCC(C)C2 (stereo not given) | 50 mg/kg | 0.076 µM |  |  |  | 
C=CCc1c(OC)nc2nc(C(=O)c3ccccc3)cn2c1CC | 10 mg/kg | 0.042 µM |  |  |  | 
CCCc1c(OC)nc2nc(C(=O)c3ccccc3)cn2c1CC | 10 mg/kg | 0.034 µM |  |  |  | 
COc1nc2nc(C(=O)c3ccccc3)cn2c2c1CSCC2 | 20 mg/kg | 0.185 µM |  |  |  | 
CSc1cc(C)n2cc(C(=O)c3ccccc3)nc2n1 | 5 mg/kg | 0.19 µM |  |  |  | 
COc1nc2nc(C(=O)c3ccccc3)cn2c2c1CCC(C)C2 (stereo not given) | 10 mg/kg | 0.135 µM |  |  |  | 
CSc1nc2nc(C(=O)c3ccccc3)cn2c2c1CSCC2 | 50 mg/kg | 0.024 µM |  |  |  | 
CCOc1nc2nc(C(=O)c3ccccc3)cn2c2c1CCCCC2 | 5 mg/kg | 4 µM |  |  |  | 
O=C(Nc1nccs1)c1cn2c(n1)sc1ccccc12 |  | > 0.01 µM |  |  |  | 
CCc1ccc2c(c1)sc1nc(C(=O)c3ccccc3)cn12 |  | 0.74 µM |  |  |  | 
CCC(=O)c1cn2c(cc(OC)c3cc(CC)ccc32)n1 | 10 mg/kg | 0.135 µM |  |  |  | 
CCOC(=O)N1Cc2c(OC)nc3nc(C(=O)c4ccccc4)cn3c2C1 | 50 mg/kg | 10 µM |  |  |  | 
COc1cc2nc(C(=O)c3ccccc3)cn2c2ccc(F)cc12 | 10 mg/kg | 0.02 µM |  |  |  | 
CCCc1ccc2c(c1)c(OC)cc1nc(C(=O)c3ccccc3)cn12 | 2 mg/kg | 0.016 µM |  |  |  | 

Structure (SMILES) | minimal effective dose (Rattus norvegicus [1]) | IC50 [2] | ED50 (Mus musculus [3]) | ED50 (Mus musculus [4]) | minimal effective dose (Rattus norvegicus [5]) | ED50 (Mus musculus [6])
CCc1ccc2c(c1)c(OC)cc1nc(C(=O)c3ccccc3)cn12 | 5 mg/kg | 0.014 µM | 22.5 mg/kg | 640 mg/kg | 2 mg/kg | 3.2 mg/kg
CCCOC(=O)c1cn2c(n1)sc1ccccc12 |  | 0.47 µM |  |  |  | 
COc1nc2nc(C(=O)c3ccccc3)cn2c(C)c1CC1CC1 | 10 mg/kg | 0.03 µM |  |  |  | 
CCCc1c(OC)nc2nc(C(=O)c3ccccc3)cn2c1C | 5 mg/kg | 0.085 µM | 100 mg/kg | 100 mg/kg | 5 mg/kg | 200 mg/kg
O=C(Nc1cccc(Cl)c1)c1cn2c(n1)sc1ccccc12 |  | > 10 µM |  |  |  | 
COc1cc2nc(C(=O)c3cccs3)cn2c2ccccc12 | > 50 mg/kg | 0.024 µM |  |  |  | 
CSc1nc2nc(C(=O)c3ccccc3)cn2c2c1CCCC2 | 10 mg/kg | 0.009 µM |  |  |  | 
COc1nc2nc(C(=O)c3ccccc3)cn2c2c1CSC2 | > 50 mg/kg | 0.43 µM |  |  |  | 
C=CCc1c(OC)nc2nc(C(=O)c3ccccc3)cn2c1C | 5 mg/kg | 0.045 µM | 100 mg/kg |  | 10 mg/kg | 54 mg/kg
COc1nc2nc(C(=O)c3ccccc3)cn2c(C)c1OC | 5 mg/kg | 1 µM |  |  |  | 
CC(C)OC(=O)c1cn2c(n1)sc1ccccc12 |  | 0.16 µM |  |  |  | 
CCc1ccc2c(c1)c(OC)cc1nc(C(C)=O)cn12 | 20 mg/kg | 1.3 µM |  |  |  | 
CCOc1nc2nc(C(=O)c3ccccc3)cn2c2c1CCCC2 | > 50 mg/kg | 2 µM |  |  |  | 
COc1nc2nc(C(=O)c3ccccc3)cn2c2c1CCC2 | 20 mg/kg | 0.2 µM |  |  |  | 
CCc1cn2cc(C(=O)c3ccccc3)nc2nc1OC | 5 mg/kg | 1.5 µM |  |  |  | 
COc1cc2nc(C(=O)c3ccccc3)cn2c2ccc(C(C)C)cc12 | 5 mg/kg | 0.01 µM |  |  |  | 
CCOC(=O)Cc1cn2c(n1)sc1ccccc12 |  | > 0.01 µM |  |  |  | 
C=CCc1c(SC)nc2nc(C(=O)c3ccccc3)cn2c1C | 5 mg/kg | 0.008 µM |  |  |  | 
COc1cc2nc(C(=O)c3ccccc3)cn2c2ccc(C)cc12 | 5 mg/kg | 0.021 µM |  |  |  | 
O=C(O)c1cn2c(n1)sc1ccccc12 |  | > 0.01 µM |  |  |  | 
CCCCc1c(OC)nc2nc(C(=O)c3ccccc3)cn2c1C | 2 mg/kg | 0.042 µM |  |  |  | 
CCc1ccc2c(c1)c(OC)c(C)c1nc(C(=O)c3ccccc3)cn12 | 2 mg/kg | 0.007 µM |  |  |  | 
COc1cc2nc(C(=O)c3ccccc3)cn2c2ccccc12 | 5 mg/kg | 0.057 µM |  |  |  | 

Structure (SMILES) | minimal effective dose (Rattus norvegicus [1]) | IC50 [2] | ED50 (Mus musculus [3]) | ED50 (Mus musculus [4]) | minimal effective dose (Rattus norvegicus [5]) | ED50 (Mus musculus [6])
O=C(OC1CCCCC1)c1cn2c(n1)sc1ccccc12 |  | 7.1 µM |  |  |  | 
COc1cc2nc(C(=O)c3ccccc3)cn2c2cc(C)c(C)cc12 | 5 mg/kg | 0.1 µM |  |  |  | 
CSc1nc2nc(C(=O)c3ccccc3)cn2c2c1CCC2 | 2 mg/kg | 0.035 µM |  |  |  | 
CCc1c(OC)nc2nc(C(=O)c3ccccc3)cn2c1CC | 2 mg/kg | 0.107 µM |  |  |  | 
CCc1ccc2c(c1)c(OC)c(CC)c1nc(C(=O)c3ccccc3)cn12 | 20 mg/kg | 0.135 µM |  |  |  | 
COC(=O)c1cn2c(n1)sc1ccccc12 |  | 0.06 µM |  |  |  | 
CCOC(=O)c1cn2c(n1)sc1ccccc12 |  | 0.12 µM |  |  |  | 
O=C(OCc1ccccc1)c1cn2c(n1)sc1ccccc12 |  | 0.05 µM |  |  |  | 
CCSc1nc2nc(C(=O)c3ccccc3)cn2c2c1CCC2 | 50 mg/kg | 1.85 µM |  |  |  | 
CCOC(=O)c1cn2c(n1)sc1cc(CC)ccc12 |  | 4 µM |  |  |  | 
COc1nc2nc(C(=O)c3ccccc3)cn2c2c1CCCC2 | 5 mg/kg | 0.061 µM | 200 mg/kg | 500 mg/kg | 5 mg/kg | 100 mg/kg
CCCc1cc(OC)nc2nc(C(=O)c3ccccc3)cn12 | 1 mg/kg | 0.535 µM |  |  |  | 
CC1(C)COC(c2cn3c(n2)sc2ccccc23)=N1 |  | > 10 µM |  |  |  | 
O=C(c1ccccc1)c1cn2c(n1)sc1ccccc12 |  | 0.085 µM |  |  |  | 
COc1nc2nc(C(=O)c3ccccc3)cn2c2c1CCCCC2 | 10 mg/kg | 0.125 µM |  |  |  | 
COc1cc(C)n2cc(C(=O)c3ccccc3)nc2n1 | 5 mg/kg | 0.8 µM |  |  |  | 
CCOc1nc2nc(C(=O)c3ccccc3)cn2c2c1CCC2 | 50 mg/kg | > 10 µM |  |  |  | 
COc1cc2nc(C(=O)c3ccc(C)cc3)cn2c2ccccc12 | > 50 mg/kg | 0.019 µM |  |  |  | 
CCc1ccc2c(c1)c(OC)cc1nc(C(=O)c3ccccn3)cn12 | 5 mg/kg | 0.009 µM |  |  |  | 
CCCc1cc(SC)nc2nc(C(=O)c3ccccc3)cn12 | 10 mg/kg | 0.089 µM |  |  |  | 
COc1cc2nc(C(=O)c3ccc(Cl)cc3)cn2c2ccccc12 | > 50 mg/kg | 0.096 µM |  |  |  | 
CNC1=Nc2ccc(Cl)cc2C(c2ccccc2)=[N+]([O-])C1 [CHLORDIAZEPOXIDE] | 5 mg/kg |  | 6.8 mg/kg | 16 mg/kg | 2 mg/kg | 1.9 mg/kg
CCc1c(OC)nc2nc(C(=O)c3ccccc3)cn2c1C [DIVAPLON] | 2 mg/kg | 0.056 µM | 200 mg/kg | 200 mg/kg | 2 mg/kg | 21 mg/kg
